From ChEMBL document CHEMBL4177761, “Highlights of the Structure-Activity Relationships of Benzimidazole Linked Pyrrolidines Leading to the Discovery of the Hepatitis C Virus NS5A Inhibitor Pibrentasvir (ABT-530)” (J Med Chem, 2018)
Changes are numbered by the printed parent chain. Values after ≈ are worked out from the molar mass of the structure shown.

What was measured:
[1] = target: T1, Nonstructural protein 5A (Hepatitis C virus) (UniProt Q5L478); test: Inhibition of NS5A Q30E mutant in HuH7 cell infected HCV genotype 1a H77 assessed as decrease in viral replication after 4 days by luciferase reporter gene assay relative to wild type protein; conditions: Hepatitis C virus (isolate H77)
T1 sequence (whole entry): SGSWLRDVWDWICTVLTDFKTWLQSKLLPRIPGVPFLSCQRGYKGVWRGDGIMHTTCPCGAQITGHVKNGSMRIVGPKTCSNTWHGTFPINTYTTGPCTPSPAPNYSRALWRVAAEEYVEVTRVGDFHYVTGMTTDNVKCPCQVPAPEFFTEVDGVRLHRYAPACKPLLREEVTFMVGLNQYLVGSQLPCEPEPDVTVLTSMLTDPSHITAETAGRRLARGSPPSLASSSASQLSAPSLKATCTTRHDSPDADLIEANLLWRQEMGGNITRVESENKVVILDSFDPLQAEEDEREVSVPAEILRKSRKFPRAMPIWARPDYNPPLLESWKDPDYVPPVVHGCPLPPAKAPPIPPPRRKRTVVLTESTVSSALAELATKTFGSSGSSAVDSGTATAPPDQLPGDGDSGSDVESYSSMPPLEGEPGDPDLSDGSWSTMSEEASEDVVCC
Procedure, shortened: (§1)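 Stable subgenomic luciferase replicons in Huh-7 cells: genotype 1a-H77 carrying NS5A substitutions M28T, Q30E, Q30R, Y93C, Y93H or Y93N, tested alongside the wild-type replicon. Cells are incubated 4 days with compound in DMEM with 5% FBS. Luciferase read-out, EC50 by 4-parameter logistic fit, and fold change versus wild type.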

[2] = target: T1, Nonstructural protein 5A (Hepatitis C virus); test: Inhibition of NS5A Q30R mutant in HuH7 cell infected HCV genotype 1a H77 assessed as decrease in viral replication after 4 days by luciferase reporter gene assay relative to wild type protein; conditions: Hepatitis C virus (isolate H77); procedure, shortened: as §1
[3] = test system: T2, Nonstructural protein 5A (Hepatitis C virus), Q5L478 [Y93C]; test: Inhibition of NS5A Y93C mutant in HuH7 cell infected HCV genotype 1a H77 assessed as decrease in viral replication after 4 days by luciferase reporter gene assay relative to wild type protein; conditions: Hepatitis C virus (isolate H77); procedure, shortened: as §1
T2 sequence (whole entry): T1 sequence (whole entry) with Y93C

[4] = test system: T3, Nonstructural protein 5A (Hepatitis C virus), Q5L478 [Y93H]; test: Inhibition of NS5A Y93H mutant in HuH7 cell infected HCV genotype 1a H77 assessed as decrease in viral replication after 4 days by luciferase reporter gene assay relative to wild type protein; conditions: Hepatitis C virus (isolate H77); procedure, shortened: as §1
T3 sequence (whole entry): T1 sequence (whole entry) with Y93H

[5] = test system: T4, Nonstructural protein 5A (Hepatitis C virus), Q5L478 [Y93N]; test: Inhibition of NS5A Y93N mutant in HuH7 cell infected HCV genotype 1a H77 assessed as decrease in viral replication after 4 days by luciferase reporter gene assay relative to wild type protein; conditions: Hepatitis C virus (isolate H77); procedure, shortened: as §1
T4 sequence (whole entry): T1 sequence (whole entry) with Y93N

[6] = test system: T3, Nonstructural protein 5A (Hepatitis C virus), Q5L478 [Y93H]; test: Inhibition of NS5A Y93H mutant in HuH7 cell infected HCV genotype 1b Con1 assessed as decrease in viral replication after 4 days by luciferase reporter gene assay relative to wild type protein; conditions: Hepatitis C virus (isolate Con1)
Procedure, shortened: as §1, with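 “1b-Con1” for “1a-H77”, “NS5A” for “NS5A substitutions M28T, Q30E, Q30R, Y93C,”, “from a” for “by”, “expressed as” for “and”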

[7] = test system: T4, Nonstructural protein 5A (Hepatitis C virus), Q5L478 [Y93N]; test: Inhibition of NS5A Y93N mutant in HuH7 cell infected HCV genotype 1b Con1 assessed as decrease in viral replication after 4 days by luciferase reporter gene assay relative to wild type protein; conditions: Hepatitis C virus (isolate Con1)
Procedure, shortened: as §1, with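 “1b-Con1” for “1a-H77”, “NS5A” for “NS5A substitutions M28T, Q30E, Q30R, Y93C,”, “from a” for “by”, “expressed as” for “and”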

[8] = target: T1, Nonstructural protein 5A (Hepatitis C virus); test: Inhibition of NS5A M28T mutant in HuH7 cell infected HCV genotype 1a H77 assessed as decrease in viral replication after 4 days by luciferase reporter gene assay relative to wild type protein; conditions: Hepatitis C virus (isolate H77); procedure, shortened: as §1
[9] = Lipophilicity, log D of the compound by HPLC method; assay type: physicochemical
[10] = Solubility of the compound by CLND method; assay type: physicochemical
[11] = Intrinsic clearance in human microsomes; assay type: ADME, Microsome
[12] = Intrinsic clearance in rat microsomes; assay type: ADME, Microsome
[13] = AUC (0 to infinity) in mouse at 3 mg/kg, po by LC-MS method; assay type: ADME, organism-based; design: dose 3 mg/kg, route oral, time infinity; conditions: in vivo
Procedure, shortened: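 Single dose, 3 mg/kg, in mouse or rat. IV vehicle: DMSO:Tween 80:PEG-400:D5W 2:5:20:73 (v/v). PO vehicle: Phosol 53 MCT:PEG-400:Poloxamer 124:Cremophor RH40 40:20:20:20 (w/w). Acetonitrile protein precipitation, then LC-MS/MS in negative-ion MRM against an internal standard; LOQ ~20 ng/mL.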

`COC(=O)N[C@H](C(=O)N1CCC[C@H]1c1nc2ccc([C@H]3CC[C@H](c4ccc5nc([C@@H]6CCCN6C(=O)[C@@H](NC(=O)OC)C(C)C)[nH]c5c4)N3c3ccc(-c4ccccc4)cc3)cc2[nH]1)C(C)C` showed a fold change (FC) [1] of 47, a fold change (FC) [2] of 10 and a fold change (FC) [3] of 24. It also gave a fold change (FC) [4] of 329, a fold change (FC) [5] of 827 and a fold change (FC) [6] of 1. It also gave a fold change (FC) [7] of 1.

`COC(=O)N[C@H](C(=O)N1CCC[C@H]1c1nc2ccc([C@H]3CC[C@H](c4ccc5nc([C@@H]6CCCN6C(=O)[C@@H](NC(=O)OC)C(C)C)[nH]c5c4)N3c3cc(F)c(N4CCC(c5ccc(F)cc5)CC4)c(F)c3)cc2[nH]1)C(C)C` gave a fold change (FC) [8] of 2, a fold change (FC) [1] of 20 and a fold change (FC) [2] of 3. It also gave a fold change (FC) [3] of 3, a fold change (FC) [4] of 20 and a fold change (FC) [5] of 25. For the same molecule, the fold change (FC) [6] was 2.

Work on `COC(=O)N[C@H](C(=O)N1CCC[C@H]1c1nc2ccc([C@H]3CC[C@H](c4ccc5nc([C@@H]6CCCN6C(=O)[C@@H](NC(=O)OC)C(C)C)[nH]c5c4)N3c3ccc(N4CCC(c5ccccc5)CC4)cc3)cc2[nH]1)C(C)C` yielded a logD [9] of 5.4, a solubility kinetic [10] of 0.82 µM (≈ 0.813 µg/mL) and a CLint scaled [11] of less than 25 mL/min/kg. The CLint scaled [12] was 46.7 mL/min/kg.

In the case of `COC(=O)N[C@H](C(=O)N1CCC[C@H]1c1nc2cc([C@H]3CC[C@H](c4ccc5[nH]c([C@@H]6CCCN6C(=O)[C@@H](NC(=O)OC)C(C)C)nc5c4)N3c3cc(F)c(N4CCC(c5ccc(F)cc5)CC4)c(F)c3)ccc2[nH]1)C(C)C`, the AUC(0-inf) [13] is reported as 4590 ng·h/mL, the logD [9] is reported as 5.8 and the solubility kinetic [10] is reported as 0.9 µM (≈ 0.941 µg/mL). It also gave a CLint scaled [11] of less than 25 mL/min/kg and a CLint scaled [12] of 53.3 mL/min/kg.

With `COC(=O)N[C@H](C(=O)N1CCC[C@H]1c1nc2cc(F)c([C@H]3CC[C@H](c4cc5[nH]c([C@@H]6CCCN6C(=O)[C@@H](NC(=O)OC)C6CCOCC6)nc5cc4F)N3c3cc(F)c(N4CCC(c5ccc(F)cc5)CC4)c(F)c3)cc2[nH]1)C1CCOCC1` the fold change (FC) [1] was 1, the fold change (FC) [4] was 2 and the fold change (FC) [5] was 2.

Molecule `COC(=O)N[C@H](C(=O)N1CCC[C@H]1c1nc2ccc([C@H]3CC[C@H](c4ccc5nc([C@@H]6CCCN6C(=O)[C@@H](NC(=O)OC)C(C)C)[nH]c5c4)N3c3ccc(Cl)cc3)cc2[nH]1)C(C)C` has a fold change (FC) [8] of 28, a fold change (FC) [1] of 83 and a fold change (FC) [2] of 44. It also gave a fold change (FC) [3] of 22, a fold change (FC) [4] of 670 and a fold change (FC) [5] of 1160. For the same molecule, the fold change (FC) [6] was 1.

Molecule `COC(=O)N[C@H](C(=O)N1CCC[C@H]1c1nc2cc([C@H]3CC[C@H](c4ccc5[nH]c([C@@H]6CCCN6C(=O)[C@@H](NC(=O)OC)C(C)C)nc5c4)N3c3cc(F)c(N4CCCCC4)c(F)c3)ccc2[nH]1)C(C)C` has a fold change (FC) [8] of 5, a fold change (FC) [1] of 134 and a fold change (FC) [2] of 13. For the same molecule, the fold change (FC) [3] was 9, the fold change (FC) [4] was 241 and the fold change (FC) [5] was 510. The fold change (FC) [6] was 1, the AUC(0-inf) [13] was 1790 ng·h/mL and the solubility kinetic [10] was 0.7 µM (≈ 0.666 µg/mL). It also gave a CLint scaled [11] of 175 mL/min/kg and a CLint scaled [12] of 187 mL/min/kg.

In the case of `COC(=O)N[C@H](C(=O)N1CCC[C@H]1c1nc2cc(F)c([C@H]3CC[C@H](c4cc5[nH]c([C@@H]6CCCN6C(=O)[C@@H](NC(=O)OC)C(C)C)nc5cc4F)N3c3cc(F)c(N4CCC(c5ccccc5)CC4)c(F)c3)cc2[nH]1)C(C)C`, the fold change (FC) [8] is reported as 1, the fold change (FC) [1] is reported as 12 and the fold change (FC) [2] is reported as 2. It also gave a fold change (FC) [3] of 6, a fold change (FC) [4] of 49 and a fold change (FC) [5] of 50. The fold change (FC) [6] was 1 and the fold change (FC) [7] was 1.

`COC(=O)N[C@H](C(=O)N1CCC[C@H]1c1nc2ccc([C@H]3CC[C@H](c4ccc5nc([C@@H]6CCCN6C(=O)[C@@H](NC(=O)OC)C(C)C)[nH]c5c4)N3c3cc(F)c(N4CCC(c5ccccc5)CC4)c(F)c3)cc2[nH]1)C(C)C` showed a fold change (FC) [8] of 3, a fold change (FC) [1] of 69 and a fold change (FC) [2] of 7. It also gave a fold change (FC) [3] of 6, a fold change (FC) [4] of 72 and a fold change (FC) [5] of 145. For the same molecule, the fold change (FC) [6] was 1 and the fold change (FC) [7] was 1.

Molecule `COC(=O)N[C@H](C(=O)N1CCC[C@H]1c1nc2cc(F)c([C@H]3CC[C@H](c4cc5[nH]c([C@@H]6CCCN6C(=O)[C@@H](NC(=O)OC)[C@@H](C)OC)nc5cc4F)N3c3cc(F)c(N4CCC(c5ccccc5)CC4)c(F)c3)cc2[nH]1)[C@@H](C)OC` has a fold change (FC) [8] of 1, a fold change (FC) [1] of 2 and a fold change (FC) [2] of 1. It also gave a fold change (FC) [3] of 1, a fold change (FC) [4] of 6 and a fold change (FC) [5] of 5. It also gave a fold change (FC) [6] of 1 and a fold change (FC) [7] of 0.3.

Molecule `COC(=O)N[C@H](C(=O)N1CCC[C@H]1c1nc2cc(F)c([C@H]3CC[C@H](c4cc5[nH]c([C@@H]6CCCN6C(=O)[C@@H](NC(=O)OC)C6CCOCC6)nc5cc4F)N3c3cc(F)c(N4CCC(c5ccccc5)CC4)c(F)c3)cc2[nH]1)C1CCOCC1` has a fold change (FC) [1] of 1, a fold change (FC) [4] of 3 and a fold change (FC) [5] of 2.

For `COC(=O)N[C@H](C(=O)N1CCC[C@H]1c1nc2cc([C@H]3CC[C@H](c4ccc5[nH]c([C@@H]6CCCN6C(=O)[C@@H](NC(=O)OC)C(C)C)nc5c4)N3c3cc(F)c(N4CCC(c5ccccc5)CC4)c(F)c3)ccc2[nH]1)C(C)C`, the AUC(0-inf) [13] was 6830 ng·h/mL, the solubility kinetic [10] was 1.1 µM (≈ 1.13 µg/mL) and the CLint scaled [11] was less than 25 mL/min/kg. It also gave a CLint scaled [12] of 53.3 mL/min/kg.

For `COC(=O)N[C@H](C(=O)N1CCC[C@H]1c1nc2ccc([C@H]3CC[C@H](c4ccc5nc([C@@H]6CCCN6C(=O)[C@@H](NC(=O)OC)C(C)C)[nH]c5c4)N3c3ccc(C4CCCCC4)cc3)cc2[nH]1)C(C)C`, the fold change (FC) [8] was greater than 17, the fold change (FC) [1] was greater than 90 and the fold change (FC) [2] was greater than 30. It also gave a fold change (FC) [3] greater than 30, a fold change (FC) [4] greater than 577 and a fold change (FC) [6] of 1.
